Series [1] can be described thus: folding enthalpy; higher = less favourable; fluorescence melt of hairpins on a sequencing array, two-state fit. As to conditions: sodium 0.088 M. The gist of the method: (§1)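 Bootstrapped two-state fits yielded melting temperature and folding enthalpy for library hairpins. Cy3 fluorescence, with annealed Cy3 and quencher oligos, was imaged on a sequenced MiSeq flow cell in 50 mM Na-HEPES pH 8.0, 25 mM NaCl in 2.5 °C steps up to 60 °C, and normalised to pre-quench Cy3 and to control constructs. Four replicates were combined by inverse variance, and fitted temperatures were raised by 9.35 °C to match UV melts.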

The nature of series [2]: melting temperature; fluorescence melt of hairpins on a sequencing array, two-state fit, raised by 9.35 °C to match UV melts. As to conditions: sodium 0.088 M. The method in brief:
as §1

The values that follow come from the array DNA melting data of Ke et al. (doi:10.1101/2024.01.08.574731).

For the sequence GCGAACCTTCGC ((((....)))), the folding enthalpy in series [1] was -101 kJ/mol. Also, the Tm in series [2] stood at 50.3 °C.
The corresponding values for GCGAACGAAAGTTAGCGC ((((((....)))..))) are -130 kJ/mol and 55.8 °C.
On the same counts, the results for GCGAACGAAAGTTTCCGC ((((((....)))..))) are -88.2 kJ/mol and 36.2 °C.
With GCGAACGGAAACATCCGC (((.(.(....).).))), the folding enthalpy in series [1] is -31.2 kJ/mol. In series [2], the Tm was found to be 20.9 °C.
With GCGAACTTTCGC ((((....)))), the folding enthalpy in series [1] is -83.7 kJ/mol. Moreover, in series [2], the Tm was 51.1 °C.
On the same counts, the results for GCGAAGATTCGC ((((....)))) are -91.3 kJ/mol and 49 °C.
As for GCGAAGCGAAAGCCTAGC ((.(.((....)).).)), in series [1], the folding enthalpy was -31.8 kJ/mol. Also, the Tm in series [2] is 40.2 °C.
On the same counts, the results for GCGAAGCGAAAGCCTTGC ((.(.((....)).).)) are -32.8 kJ/mol and 36.3 °C.
On the same counts, the results for GCGAAGCGAAAGCTGCGC (((.(((....))).))) are -98.9 kJ/mol and 67.7 °C.
For GCGAAGCGAAAGCTTAGC ((.((((....)))).)), the folding enthalpy in series [1] was -67.3 kJ/mol. Besides, the Tm in series [2] turned out to be 56 °C.
Consider GCGAAGGAAACTTCGC ((((((....)))))), for which the folding enthalpy in series [1] was -145 kJ/mol. Further, in series [2], the Tm turned out to be 63.7 °C.
The corresponding values for GCGAAGGGTCGC ((((....)))) are -50.7 kJ/mol and 48.2 °C.
The corresponding values for GCGAATATCGC ((((...)))) are -69.6 kJ/mol and 46.5 °C.
With GCGAATCATCGC ((((....)))), in series [1], the folding enthalpy was -98.9 kJ/mol. Besides, the Tm in series [2] is 47.6 °C.
GCGAATCGAAAGATCCGC (((.(((....))).))): the folding enthalpy in series [1] was -197 kJ/mol. Also, the Tm in series [2] came to 52.3 °C.
On the same counts, the results for GCGAATGAAAATTCGC ((((((....)))))) are -152 kJ/mol and 65 °C.
The corresponding values for GCGAATGGAAACACTCGC ((((.((....)).)))) are -147 kJ/mol and 46.2 °C.
GCGAATGGAAACGTTTGC ((.((.(....).)).)): the folding enthalpy in series [1] was -129 kJ/mol. Moreover, the Tm in series [2] came out at 36 °C.
The corresponding values for GCGAATTTTCGC ((((....)))) are -123 kJ/mol and 53.2 °C.
Regarding GCGACAACTCGC ((((....)))), the folding enthalpy in series [1] is -88.7 kJ/mol. In addition, the Tm in series [2] is 41.7 °C.
On the same counts, the results for GCGACACGAAAGTGCCGC (((.(((....))).))) are -162 kJ/mol and 64.3 °C.
The corresponding values for GCGACACTTCGC ((((....)))) are -112 kJ/mol and 52.1 °C.
The corresponding values for GCGACAGGAAACTGTTGC ((.((((....)))).)) are -144 kJ/mol and 54.9 °C.
In the case of GCGACAGGTCGC ((((....)))), the folding enthalpy in series [1] was -113 kJ/mol. Also, the Tm in series [2] is 56.2 °C.
The corresponding values for GCGACAGTCGC ((((...)))) are -116 kJ/mol and 46.7 °C.
With GCGACCACTCGC ((((....)))), in series [1], the folding enthalpy was -106 kJ/mol. In series [2], the Tm was found to be 47 °C.
On the same counts, the results for GCGACCGAAAGGTACCGC ((((((....)))..))) are -91.5 kJ/mol and 47.2 °C.
On the same counts, the results for GCGACCGAAAGGTGACGC ((((((....)))..))) are -112 kJ/mol and 52 °C.
On the same counts, the results for GCGACCGAAAGGTTCCGC ((((((....)))..))) are -78.6 kJ/mol and 43.5 °C.
As for GCGACCGAAAGGTTCGC ((((((....))).))), in series [1], the folding enthalpy is -138 kJ/mol. The Tm in series [2] was 65.6 °C.
On to GCGACCGATCGC ((((....)))), for which the folding enthalpy in series [1] was -89.4 kJ/mol. For the same sequence, the Tm in series [2] was found to be 45.6 °C.
In the case of GCGACCGCGAAAGCGCGC (((..(((....)))))), the folding enthalpy in series [1] is -64.4 kJ/mol. For the same sequence, the Tm in series [2] is 56.1 °C.
The corresponding values for GCGACCGGAAACAGTCGC (((((.(....).))))) are -164 kJ/mol and 55.1 °C.
For the sequence GCGACCGTTCGC ((((....)))), the folding enthalpy in series [1] was -95.5 kJ/mol. Further, the Tm in series [2] was 49.1 °C.
On the same counts, the results for GCGACCTCGAAAGAGCGC (((..(((....)))))) are -130 kJ/mol and 49.1 °C.
On the same counts, the results for GCGACCTTTCGC ((((....)))) are -89.4 kJ/mol and 47 °C.
In the case of GCGACGACGAAAGTCCGC (((..(((....)))))), the folding enthalpy in series [1] was -103 kJ/mol. Besides, the Tm in series [2] was determined as 51.4 °C.
The corresponding values for GCGACGCATCGC ((((....)))) are -66.9 kJ/mol and 49.8 °C.
The corresponding values for GCGACGCGAAAGCAACGC (((..((....))..))) are -70.4 kJ/mol and 54.2 °C.
Consider GCGACGCGAAAGCATCGC ((((.((....)).)))), for which, in series [1], the folding enthalpy was -181 kJ/mol. Further, the Tm in series [2] is 66.9 °C.
On the same counts, the results for GCGACGCGAAAGCATTGC ((.(.((....)).).)) are -80.5 kJ/mol and 40.5 °C.
With GCGACGCGAAAGCGAAGC ((..(((....)))..)), the folding enthalpy in series [1] is -153 kJ/mol. The Tm in series [2] was 66.2 °C.
On the same counts, the results for GCGACGCGAAAGCGCGGC ((..(((....)))..)) are -54.7 kJ/mol and 55.7 °C.
On the same counts, the results for GCGACGCGAAAGCTTGGC ((.(.((....)).).)) are -43.2 kJ/mol and 37.2 °C.
The corresponding values for GCGACGGCTCGC ((((....)))) are -55.7 kJ/mol and 49.5 °C.
Consider GCGACGGGAAACCACCGC (((..((....))..))), for which the folding enthalpy in series [1] was -106 kJ/mol. Moreover, in series [2], the Tm came to 40.2 °C.
On the same counts, the results for GCGACGGGAAACTGTCGC (((((.(....).))))) are -150 kJ/mol and 67.6 °C.
With GCGACGGTTCGC ((((....)))), the folding enthalpy in series [1] was -84.2 kJ/mol. For the same sequence, the Tm in series [2] turned out to be 49.1 °C.
The corresponding values for GCGACGTTCGC ((((...)))) are -72.6 kJ/mol and 48 °C.
The corresponding values for GCGACGTTTCGC ((((....)))) are -75 kJ/mol and 47.8 °C.
The corresponding values for GCGACTCCGAAAGGACGC (((..(((....)))))) are -107 kJ/mol and 46.7 °C.
With GCGACTCGAAAGAGACGC (((.(((....))).))), the folding enthalpy in series [1] was -203 kJ/mol. For the same sequence, the Tm in series [2] stood at 62.3 °C.
As for GCGACTGATCGC ((((....)))), the folding enthalpy in series [1] is -91.8 kJ/mol. The Tm in series [2] worked out at 46.8 °C.
The corresponding values for GCGACTGGAAACAATCGC ((((.((....)).)))) are -169 kJ/mol and 45.5 °C.
On the same counts, the results for GCGACTGGAAACAGTCAC (.(((((....))))).) are -60.3 kJ/mol and 48.2 °C.
On the same counts, the results for GCGACTTCGAAAGAACGC (((..(((....)))))) are -93.7 kJ/mol and 36.7 °C.
Take GCGAGAAATCGC ((((....)))): the folding enthalpy in series [1] is -90 kJ/mol. Also, the Tm in series [2] was determined as 52.5 °C.
On the same counts, the results for GCGAGAGAAATCTCGC ((((((....)))))) are -135 kJ/mol and 66.8 °C.
With GCGAGAGGAAACCCTCGC (((((.(....).))))), the folding enthalpy in series [1] was -116 kJ/mol. Moreover, in series [2], the Tm is 54.1 °C.
On the same counts, the results for GCGAGAGGAAACTCCCGC (((.(((....))).))) are -149 kJ/mol and 48.5 °C.
The corresponding values for GCGAGAGGAAACTCTTGC ((.((((....)))).)) are -155 kJ/mol and 50 °C.
The corresponding values for GCGAGAGTTCGC ((((....)))) are -68.2 kJ/mol and 47.5 °C.
With GCGAGATATCGC ((((....)))), the folding enthalpy in series [1] is -102 kJ/mol. Further, the Tm in series [2] was found to be 56.9 °C.
The corresponding values for GCGAGATCTCGC ((((....)))) are -148 kJ/mol and 54.1 °C.
On the same counts, the results for GCGAGATTCGC ((((...)))) are -71.5 kJ/mol and 47.7 °C.
The corresponding values for GCGAGCCGTCGC ((((....)))) are -83.8 kJ/mol and 52.7 °C.
Consider GCGAGCGAAAGCTCACGC ((((((....)))..))), for which the folding enthalpy in series [1] is -61.9 kJ/mol. Moreover, the Tm in series [2] amounted to 60.8 °C.
GCGAGCGAAAGCTCCCGC ((((((....)))..))): the folding enthalpy in series [1] was -48.7 kJ/mol. Besides, in series [2], the Tm was 42.4 °C.
Consider GCGAGCGAAAGCTCTCGC ((((((....)))..))), for which, in series [1], the folding enthalpy is -72.6 kJ/mol. Besides, the Tm in series [2] amounted to 52.3 °C.
As for GCGAGCGAAAGCTTACGC ((((((....)))..))), the folding enthalpy in series [1] is -86.1 kJ/mol. Further, the Tm in series [2] was 50.7 °C.
On the same counts, the results for GCGAGCGAAAGCTTTCGC ((((((....)))..))) are -55.2 kJ/mol and 50.3 °C.
On the same counts, the results for GCGAGCGCGAAAGCGCGC (((..(((....)))))) are -31 kJ/mol and 59.9 °C.
Take GCGAGCTGTCGC ((((....)))): in series [1], the folding enthalpy was -74.3 kJ/mol. Also, in series [2], the Tm stood at 48.8 °C.
On the same counts, the results for GCGAGCTTTCGC ((((....)))) are -80.8 kJ/mol and 50.5 °C.
The corresponding values for GCGAGGAAACTCGC (((((....))))) are -136 kJ/mol and 66.4 °C.
Regarding GCGAGGACGAAAGTCCGC (((..(((....)))))), the folding enthalpy in series [1] was -35.4 kJ/mol. Also, in series [2], the Tm is 56.2 °C.
On the same counts, the results for GCGAGGCCTCGC ((((....)))) are -193 kJ/mol and 62.8 °C.
